Experimental data taken from paper PMC5679012 (Chemistry (Weinheim an der Bergstrasse, Germany), 2017).

Assay: CO release kinetics by increase of fluorescence intensity in DMSO/PBS
Assay type: physicochemical
Settings: fluorescence increase (450 nm); 100 μM; DMSO/PBS (pH = 7.4) 4:1, 37 °C
Method in brief: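 Test compounds of scaffolds I and II were dissolved in DMSO/PBS (pH 7.4, 4:1) at 100 μM final and held at 37 °C. CO release was tracked as the rise in fluorescence intensity at 450 nm, read at successive time points. Each experiment was repeated three times independently.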

## C#CC(C)(C)NC(=O)C1=C2C(=C(c3ccccc3)C1=O)c1cccc3cccc2c13 [BW-CO-111]
  k, CO release rate: 3.31 ± 0.28 h⁻¹
  t1/2, half-life for CO release: ~12 min
